The results in this text go back to ChEMBL document CHEMBL1759958, “Disassembly of preformed amyloid beta fibrils by small organofluorine molecules” (Bioorg Med Chem Lett, 2011).

Each structure is given as a SMILES string. The source made the active and inactive calls. No cut-off for these calls is given here.

Test [1] is described as follows: Induction of disassembly of preformed amyloid beta (1 to 40) fibrils assessed as decrease in fibril amount at 10:1 compound to amyloid beta ratio by thioflavin T fluorescence method. In a few lines: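 Aβ1-40 fibrils were grown at 100 μM final in 10 mM HEPES/100 mM NaCl, pH 7.4, at 37°C with 77 rpm shaking until THT saturation. Compound was added from 0.15 M DMSO stock, vortexed and re-incubated under the same conditions, then sampled periodically into 5 μM ThT (glycine-NaOH, pH 8.5). Read at ex 430/em 484 nm, ThT background subtracted, normalized to Aβ-only control; 3–4 parallel runs, mean ± SD.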

Test [2] in a line: Induction of disassembly of preformed amyloid beta (1 to 40) fibrils assessed as disaggregated fibrils at 10:1 compound to amyloid beta ratio for 4 days by fourier-transform infrared spectroscopy. The gist of the method: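 Preformed Aβ1-40 fibrils (100 μM, HEPES pH 7.4, grown at 37°C with 77 rpm shaking to THT saturation) were exposed to compound added from DMSO stock and re-incubated at 37°C with shaking. For FTIR, 20 μl aliquots were lyophilized and mixed with 0.2 g solid KBr.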

Test [3] can be described thus: Induction of disassembly of preformed amyloid beta (1 to 40) fibrils assessed as disaggregated fibrils at 10:1 compound to amyloid beta ratio for 4 days by atomic force microscopy. In a few lines: (§1)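 Synthetic Aβ1-40 dissolved in 100 mM NaOH, diluted to 100 μM in 10 mM HEPES (100 mM NaCl, 0.02% NaN3, pH 7.4), grown at 37°C with shaking (77 rpm) until ThT saturation. Compound added from 0.15 M DMSO stock at 10:1 molar ratio, vortexed 30 s, re-incubated 37°C shaking. Aliquots of 2-5 μL spotted on fresh mica for 30-60 s, water-rinsed, air-dried. Imaged by non-contact AFM.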

Test [4] in a line: Induction of disassembly of preformed amyloid beta (1 to 40) fibrils assessed as disaggregated fibrils at 10:1 compound to amyloid beta ratio for 1 day by atomic force microscopy. The gist of the method: as §1
Test [5] in a line: Induction of disassembly of preformed amyloid beta (1 to 40) fibrils assessed as disaggregated fibrils at 10:1 compound to amyloid beta ratio for 6 days by atomic force microscopy. The gist of the method:
as §1

The nature of test [6]: Induction of disassembly of preformed amyloid beta (1 to 40) fibrils assessed as disaggregated fibrils at 10:1 compound to amyloid beta ratio by atomic force microscopy. Conditions: TDE = time-dependent effect. The gist of the method: as §1

On to `CCOC(=O)[C@@](O)(c1c[nH]c2ccc(Br)cc12)C(F)(F)F`, for which the outcome in test [1] and in test [2] was Active.

For the compound `CCOC(=O)C(O)(c1c(C)[nH]c2ccc(C(=O)OC)cc12)C(F)(F)F` (racemic), the outcome in test [1] and in test [2] was Active.

On to `CCOC(=O)[C@](O)(c1c[nH]c2ccc(Cl)cc12)C(F)(F)F`, for which the outcome in test [1] and in test [2] was Active.

As for `CCOC(=O)C(O)(c1c(C)[nH]c2ccc(C)cc12)C(F)(F)F` (racemic), the outcome in test [1] was Active.

In the case of `CCOC(=O)[C@](O)(c1c[nH]c2ccc(I)cc12)C(F)(F)F`, the outcome in test [1], in test [3], in test [4], in test [5] and in test [2] was Active. The Activity result in test [6] is “tde”.

Turning to `CCOC(=O)[C@@](O)(c1c[nH]c2ccc(Cl)cc12)C(F)(F)F`, the result in test [1], in test [3] and in test [2] was Active.

As for `CCOC(=O)C(O)(c1c(C)[nH]c2ccc(OC)cc12)C(F)(F)F` (racemic), the result in test [1] was Active.

On to `CCOC(=O)C(O)(c1c[nH]c2ccc(Br)cc12)C(F)(F)F` (racemic), for which the result in test [1] and in test [2] was Active.

On to `CCOC(=O)[C@](O)(c1c[nH]c2ccc(Br)cc12)C(F)(F)F`, for which the result in test [1] and in test [2] was Active.

With `COc1ccc2[nH]cc(CCNC(C)=O)c2c1`, the result in test [1] and in test [2] was Active.

For the compound `CCOC(=O)[C@@](O)(c1c[nH]c2ccc(I)cc12)C(F)(F)F`, the result in test [1], in test [3] and in test [2] was Active.

In the case of `CCOC(=O)C(O)(c1c[nH]c2ccc(C)cc12)C(F)(F)F` (racemic), in test [1], the outcome was Active.

On to `CCOC(=O)C(O)(c1c(C)n(C)c2ccccc12)C(F)(F)F` (racemic), for which the outcome in test [1] was Active.

`CCOC(=O)C(O)(c1c[nH]c2ccc(I)cc12)C(F)(F)F` (racemic): the result in test [1] was Active.

In the case of `CCOC(=O)C(O)(c1c[nH]c2ccccc12)C(F)(F)F` (racemic), in test [1], the outcome was Active.

Regarding `CCOC(=O)C(O)(c1c[nH]c2ccc(Cl)cc12)C(F)(F)F` (racemic), the result in test [1] and in test [2] was Active.
